From ChEMBL document CHEMBL1141169, “Discovery of 5-arylsulfonamido-3-(pyrrolidin-2-ylmethyl)-1H-indole derivatives as potent, selective 5-HT6 receptor agonists and antagonists” (J Med Chem, 2005)

Legend:
[1] = biological target: T1, 5-hydroxytryptamine receptor 6 (Homo sapiens, UniProt P50406); experiment: Inhibition of [3H]LSD binding to human 5-hydroxytryptamine 6 receptor expressed in HeLa cells; format: cell-based
Procedure, shortened: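 Competition binding against [3H]-LSD on cloned human 5-HT6 receptors stably expressed in HeLa cells. Ki determined in triplicate; single-point lines are % inhibition at 1000 nM.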

[2] = biological target: T1, 5-hydroxytryptamine receptor 6; experiment: Effective agonist concentration in cAMP release assay in HeLa cells expressing human 5-hydroxytryptamine 6 receptor; format: functional, cell-based
Procedure, shortened: (§1)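 cAMP production read out across a range of ligand concentrations in HeLa cells stably transfected with the human 5-HT6 receptor, ligand given alone as agonist. EC50 and Emax each determined in triplicate.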

[3] = biological target: T1, 5-hydroxytryptamine receptor 6; experiment: Maximum percentage agonism of cAMP production in HeLa cells expressing human 5-hydroxytryptamine 6 receptor; format: functional, cell-based; procedure, shortened: as §1
[4] = biological target: T1, 5-hydroxytryptamine receptor 6; experiment: Inhibition of 5-HT stimulated cAMP production in HeLa cells expressing human 5-hydroxytryptamine 6 receptor; format: functional, cell-based
Procedure, shortened: (§2)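 Antagonist mode: cAMP production in HeLa cells stably transfected with the human 5-HT6 receptor was stimulated with 5-HT, and inhibition was measured across a range of ligand concentrations. IC50 and Imax each determined in triplicate.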

[5] = biological target: T1, 5-hydroxytryptamine receptor 6; experiment: Maximum percentage inhibition of 5-HT stimulated cAMP production in HeLa cells expressing 5-hydroxytryptamine 6 receptor; format: functional, cell-based; procedure, shortened: as §2

T1 sequence (P50406 whole entry): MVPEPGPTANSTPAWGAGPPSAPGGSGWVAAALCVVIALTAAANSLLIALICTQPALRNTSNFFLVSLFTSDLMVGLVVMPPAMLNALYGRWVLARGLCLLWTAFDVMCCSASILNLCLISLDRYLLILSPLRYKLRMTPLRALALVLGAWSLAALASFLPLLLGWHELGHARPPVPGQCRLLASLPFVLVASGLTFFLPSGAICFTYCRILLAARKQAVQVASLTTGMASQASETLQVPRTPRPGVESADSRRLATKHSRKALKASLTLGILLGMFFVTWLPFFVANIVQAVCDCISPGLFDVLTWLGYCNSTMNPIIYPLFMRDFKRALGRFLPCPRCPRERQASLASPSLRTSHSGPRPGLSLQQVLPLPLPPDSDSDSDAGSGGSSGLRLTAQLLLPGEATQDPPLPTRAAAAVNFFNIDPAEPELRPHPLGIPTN

Row | Compound | Ki [1] | EC50 [2] | Emax [3] | IC50 [4] | Imax [5]
1 | CC(C)c1ccc(S(=O)(=O)Nc2ccc3[nH]cc(C[C@H]4CCCN4C)c3c2)cc1 | 1 nM |  |  |  | 
2 | Cc1ccc(S(=O)(=O)Nc2ccc3[nH]cc(C[C@H]4CCCN4C)c3c2)cc1 | 1 nM | 1.3 nM | 79% |  | 
3 | O=S(=O)(Nc1ccc2[nH]cc(C[C@H]3CCCN3)c2c1)c1ccc(F)cc1 | 4 nM |  |  |  | 
4 | COc1ccc(S(=O)(=O)Nc2ccc3[nH]cc(C[C@@H]4CCCN4C)c3c2)cc1 | 34 nM |  |  |  | 
5 | CN1CCC[C@H]1Cc1c[nH]c2ccc(NS(=O)(=O)c3ccccc3Br)cc12 | 5 nM |  |  | 0.8 nM | 75%
6 | CN1CCC[C@H]1Cc1c[nH]c2ccc(NS(=O)(=O)c3cccc(Cl)c3)cc12 | 11 nM |  |  |  | 
7 | CN1CCC[C@H]1Cc1c[nH]c2ccc(NS(=O)(=O)c3ccc(OC(F)(F)F)cc3)cc12 | 8 nM | 180 nM | 68% | 25.8 nM | 85%
8 | O=S(=O)(Nc1ccc2[nH]cc(C[C@H]3CCCN3)c2c1)c1ccc(I)cc1 | 1 nM |  |  |  | 
9 | Cc1noc(C)c1S(=O)(=O)Nc1ccc2[nH]cc(C[C@H]3CCCN3C)c2c1 | 1 nM | 0.8 nM | 77% |  | 
10 | CN1CCC[C@H]1Cc1c[nH]c2ccc(NS(=O)(=O)c3ccc(C(F)(F)F)cc3)cc12 | 10 nM |  |  | 21.6 nM | 78%
11 | O=S(=O)(Nc1ccc2[nH]cc(C[C@H]3CCCN3)c2c1)c1ccccc1 | 4 nM | 1.4 nM | 73% |  | 
12 | CN1CCC[C@@H]1Cc1c[nH]c2ccc(NS(=O)(=O)c3ccc(F)cc3)cc12 | 1 nM | 1.1 nM | 85% |  | 
13 | O=S(=O)(Nc1ccc2[nH]cc(C[C@@H]3CCCN3)c2c1)c1cccc(Cl)c1 | 36 nM |  |  |  | 
14 | O=S(=O)(Nc1ccc2[nH]cc(C[C@H]3CCCN3)c2c1)c1ccc(Cl)cc1 | 3 nM | 4.5 nM | 99% |  | 
15 | Cc1c(S(=O)(=O)Nc2ccc3[nH]cc(C[C@@H]4CCCN4C)c3c2)sc2ccc(Cl)cc12 | 2 nM |  |  | 1.1 nM | 91%
16 | O=S(=O)(Nc1ccc2[nH]cc(C[C@@H]3CCCN3)c2c1)c1ccc(F)cc1F | 131 nM |  |  |  | 
17 | CN1CCC[C@@H]1Cc1c[nH]c2ccc(NS(=O)(=O)c3ccc(I)cc3)cc12 | 0.3 nM | 2.7 nM | 72% |  | 
18 | CN1CCC[C@@H]1Cc1c[nH]c2ccc(NS(=O)(=O)c3ccc(OC(F)(F)F)cc3)cc12 | 1 nM | 2.9 nM | 94% |  | 
19 | CN1CCC[C@H]1Cc1c[nH]c2ccc(NS(=O)(=O)c3ccc4ccccc4c3)cc12 | 1 nM |  |  | 10.4 nM | 95%
20 | O=S(=O)(Nc1ccc2[nH]cc(C[C@H]3CCCN3)c2c1)c1cccc(C(F)(F)F)c1 | 4 nM | 5.8 nM | 77% |  | 
21 | CN1CCC[C@@H]1Cc1c[nH]c2ccc(NS(=O)(=O)c3ccc4ccccc4c3)cc12 | 1 nM |  |  |  | 
22 | CN1CCC[C@@H]1Cc1c[nH]c2ccc(NS(=O)(=O)c3ccccc3)cc12 | 1 nM |  |  |  | 
23 | O=S(=O)(Nc1ccc2[nH]cc(C[C@H]3CCCN3)c2c1)c1ccc(Br)cc1 | 3 nM |  |  |  | 

Row | Compound | Ki [1] | EC50 [2] | Emax [3] | IC50 [4] | Imax [5]
24 | O=S(=O)(Nc1ccc2[nH]cc(C[C@H]3CCCN3)c2c1)c1ccc(Cl)c(Cl)c1 | 3 nM |  |  |  | 
25 | O=S(=O)(Nc1ccc2[nH]cc(C[C@H]3CCCN3)c2c1)c1ccc(F)cc1Cl | 9 nM |  |  |  | 
26 | CN1CCC[C@H]1Cc1c[nH]c2ccc(NS(=O)(=O)c3cccc(C(F)(F)F)c3)cc12 | 12 nM |  |  | 14.1 nM | 78%
27 | O=S(=O)(Nc1ccc2[nH]cc(C[C@H]3CCCN3)c2c1)c1cccc(Cl)c1 | 2 nM | 1 nM | 92% |  | 
28 | CN1CCC[C@H]1Cc1c[nH]c2ccc(NS(=O)(=O)c3ccccc3)cc12 | 16 nM |  |  |  | 
29 | O=S(=O)(Nc1ccc2[nH]cc(C[C@@H]3CCCN3)c2c1)c1ccc(Br)cc1 | 57 nM |  |  |  | 
30 | CN1CCC[C@@H]1Cc1c[nH]c2ccc(NS(=O)(=O)c3ccc(C(F)(F)F)cc3)cc12 | 0.4 nM | 4.5 nM | 85% |  | 
31 | CN1CCC[C@@H]1Cc1c[nH]c2ccc(NS(=O)(=O)c3cccc(C(F)(F)F)c3)cc12 | 1 nM | 3.2 nM | 90% |  | 
32 | O=S(=O)(Nc1ccc2[nH]cc(C[C@H]3CCCN3)c2c1)c1ccc(F)cc1F | 8 nM | 5.2 nM | 78% |  | 
33 | O=S(=O)(Nc1ccc2[nH]cc(C[C@H]3CCCN3)c2c1)c1ccccc1F | 4 nM |  |  |  | 
34 | COc1ccc(Cl)cc1S(=O)(=O)Nc1ccc2[nH]cc(C[C@@H]3CCCN3C)c2c1 | 24 nM |  |  |  | 
35 | CC(C)c1ccc(S(=O)(=O)Nc2ccc3[nH]cc(C[C@@H]4CCCN4C)c3c2)cc1 | 3 nM |  |  | 21.1 nM | 76%
36 | CN1CCC[C@H]1Cc1c[nH]c2ccc(NS(=O)(=O)c3ccccc3Cl)cc12 | 22 nM |  |  |  | 
37 | CC(C)c1ccc(S(=O)(=O)Nc2ccc3[nH]cc(C[C@H]4CCCN4)c3c2)cc1 | 1 nM |  |  |  | 
38 | CN1CCC[C@@H]1Cc1c[nH]c2ccc(NS(=O)(=O)c3ccc(Cl)c(Cl)c3)cc12 | 1 nM |  |  |  | 
39 | CN1CCC[C@H]1Cc1c[nH]c2ccc(NS(=O)(=O)c3ccc(F)cc3Cl)cc12 | 35 nM |  |  |  | 
40 | CN1CCC[C@H]1Cc1c[nH]c2ccc(NS(=O)(=O)c3ccc(Cl)c(Cl)c3)cc12 | 7 nM |  |  |  | 
41 | CN1CCC[C@@H]1Cc1c[nH]c2ccc(NS(=O)(=O)c3ccccc3F)cc12 | 1 nM | 1.3 nM | 91% |  | 
42 | COc1ccc(S(=O)(=O)Nc2ccc3[nH]cc(C[C@H]4CCCN4C)c3c2)cc1 | 1 nM | 2.2 nM | 83% |  | 
43 | Cc1ccc(S(=O)(=O)Nc2ccc3[nH]cc(C[C@H]4CCCN4)c3c2)cc1 | 4 nM |  |  |  | 
44 | CN1CCC[C@H]1Cc1c[nH]c2ccc(NS(=O)(=O)c3ccc(Br)cc3)cc12 | 9 nM |  |  | 1.6 nM | 85%
45 | O=S(=O)(Nc1ccc2[nH]cc(C[C@H]3CCCN3)c2c1)c1ccc(OC(F)(F)F)cc1 | 5 nM | 4.2 nM | 86% |  | 
